Experimental data as given in ChEMBL document CHEMBL1817625, “Synthesis of pheophorbide-a conjugates with anticancer drugs as potential cancer diagnostic and therapeutic agents” (Bioorg Med Chem, 2011).
The source made the active and inactive calls. No cut-off for these calls is given here.

What was measured:
HeLa [1] = test: Cytotoxicity against human HeLa cells assessed as inhibition of cell growth at 10 uM after 3 days by SRB assay; type: functional, cell-based
Method in brief: (§1)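 Cells were kept at 37 °C in 5% CO2, HeLa in DMEM and MCF7 in RPMI 1640, each with 10% FBS. They were seeded at 50,000 cells/mL in 96-well plates, exposed to 10 µM compound for 3 days, then fixed in the cold for 1 h. Staining was SRB for 1 h at room temperature with 1% acetic acid washes. Bound dye was released in 10 mM Tris and read at 515 nm. Values are means of four duplicated samples, as a percentage of solvent-treated control.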

KB = test: Cytotoxicity against human KB cells assessed as inhibition of cell growth at 10 uM after 3 days by SRB assay; type: functional, cell-based
Method in brief: (§2)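 Cells were grown in RPMI 1640 with 10% FBS and antibiotic–antimycotic at 37 °C, 5% CO2, and trypsin/EDTA-detached. They were seeded at 50,000 cells/mL and exposed to 10 µM compound for 3 days. For SRB staining, cells were fixed cold for 1 h, stained 1 h at room temperature, washed with 1% acetic acid and solubilized in 10 mM Tris. A515 was read; means of four duplicates were expressed as % of solvent-treated control.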

A549 = test: Cytotoxicity against human A549 cells assessed as inhibition of cell growth at 10 uM after 3 days by SRB assay; type: functional, cell-based
Method in brief: (§3)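 Cultures were kept in DMEM with 10% FBS and antibiotic–antimycotic at 37 °C, 5% CO2, and detached with trypsin/EDTA. Cells were plated at 50,000 cells/mL and treated with 10 µM compound for 3 days. SRB staining: 1 h cold fixation, 1 h room-temperature stain, 1% acetic acid washes, 10 mM Tris release. A515 was read; the mean of four duplicates was given as % of solvent-treated control.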

SK-OV-3 = test: Cytotoxicity against human SKOV3 cells assessed as inhibition of cell growth at 10 uM after 3 days by SRB assay; type: functional, cell-based; method in brief: as §2
MCF7 = test: Cytotoxicity against human MCF7 cells assessed as inhibition of cell growth at 10 uM after 3 days by SRB assay; type: functional, cell-based; method in brief: as §1
YD-10B = test: Cytotoxicity against human YD-10B cells assessed as inhibition of cell growth at 10 uM after 3 days by SRB assay; type: functional, cell-based; method in brief: as §3
HepG2 = test: Cytotoxicity against human HepG2 cells assessed as inhibition of cell growth at 10 uM after 3 days by SRB assay; type: functional, cell-based; method in brief: as §3
U-87MG ATCC = test: Cytotoxicity against human U87MG cells assessed as inhibition of cell growth at 10 uM after 3 days by SRB assay; type: functional, cell-based; method in brief: as §2
PC-3 = test: Cytotoxicity against human PC3 cells assessed as inhibition of cell growth at 10 uM after 3 days by SRB assay; type: functional, cell-based; method in brief: as §2
HeLa [2] = test: Cellular uptake in human HeLa cells at 10 uM after 48 hrs by confocal microscopic analysis; type: ADME, cell-based
Method in brief: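 HeLa cells were seeded in slide dishes in RPMI 1640 overnight. They were then exposed to 10 µM compound in complete medium for 48 h under 95% air/5% CO2 and washed three times with PBS. Confocal imaging used 440 nm excitation, collecting 575–600 nm emission (doxorubicin channel) and 655–755 nm emission (pheophorbide-a channel).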

HCT-116 = test: Cytotoxicity against human HCT116 cells assessed as inhibition of cell growth at 10 uM after 3 days by SRB assay; type: functional, cell-based; method in brief: as §2
AT84 = test: Cytotoxicity against mouse AT84 cells assessed as inhibition of cell growth at 10 uM after 3 days by SRB assay; type: functional, cell-based; method in brief: as §2

SMILES | growth inhibition (GI) (HeLa [1]) | growth inhibition (GI) (KB) | growth inhibition (GI) (A549) | growth inhibition (GI) (SK-OV-3) | growth inhibition (GI) (MCF7) | growth inhibition (GI) (YD-10B) | growth inhibition (GI) (HepG2) | growth inhibition (GI) (U-87MG ATCC) | growth inhibition (GI) (PC-3) | Drug uptake (HeLa [2]) | growth inhibition (GI) (HCT-116) | growth inhibition (GI) (AT84)
C=Cc1c(C)c2cc3nc(c4c5[nH]c(cc6nc(cc1[nH]2)C(C)=C6CC)c(C)c5C(=O)[C@@H]4C(=O)OC)[C@@H](CCC(=O)Nc1ccc(COC(=O)N[C@@H]2C[C@@H](O[C@H]4C[C@](O)(C(=O)CO)Cc5c(O)c6c(c(O)c54)C(=O)c4c(OC)cccc4C6=O)O[C@H](C)[C@@H]2O)cc1)[C@@H]3C | Active | Active | Active | Active | Active | Active | Active | Active | Active | Active | Active | Active
COc1cccc2c1C(=O)c1c(O)c3c(c(O)c1C2=O)C[C@@](O)(C(=O)CO)C[C@@H]3O[C@H]1C[C@H](N)[C@H](O)[C@H](C)O1 [DOXORUBICIN] | – | – | – | – | – | – | – | – | – | Active | – | –
C=Cc1c(C)c2cc3nc(c4c5[nH]c(cc6nc(cc1[nH]2)C(C)=C6CC)c(C)c5C(=O)[C@@H]4C(=O)OC)[C@@H](CCC(=O)O)[C@@H]3C [PHEOPHORBIDE A] | – | – | – | – | – | – | – | – | – | Active | – | –
C=Cc1c(C)c2cc3nc(c4c5[nH]c(cc6nc(cc1[nH]2)C(C)=C6CC)c(C)c5C(=O)[C@@H]4C(=O)OC)[C@@H](CCC(=O)O[C@@H](C(=O)O[C@H]1C[C@@]2(O)[C@@H](OC(=O)c4ccccc4)[C@@H]4[C@]5(OC(C)=O)CO[C@@H]5C[C@H](O)[C@@]4(C)C(=O)[C@H](OC(C)=O)C(=C1C)C2(C)C)[C@@H](NC(=O)c1ccccc1)c1ccccc1)[C@@H]3C | Active | Active | – | – | Active | Active | – | – | – | – | – | –
C=Cc1c(C)c2cc3nc(c4c5[nH]c(cc6nc(cc1[nH]2)C(C)=C6CC)c(C)c5C(=O)[C@@H]4C(=O)OC)[C@@H](CCC(=O)Oc1ccccc1/C=C/C(=O)N[C@@H]1C[C@@H](O[C@H]2C[C@](O)(C(=O)CO)Cc4c(O)c5c(c(O)c42)C(=O)c2c(OC)cccc2C5=O)O[C@H](C)[C@@H]1O)[C@@H]3C | Active | Active | Active | Active | Active | Active | Active | Active | Active | Active | Active | Active
C=Cc1c(C)c2cc3nc(c4c5[nH]c(cc6nc(cc1[nH]2)C(C)=C6CC)c(C)c5C(=O)[C@@H]4C(=O)OC)[C@@H](CCC(=O)N[C@@H]1C[C@@H](O[C@H]2C[C@](O)(C(=O)CO)Cc4c(O)c5c(c(O)c42)C(=O)c2c(OC)cccc2C5=O)O[C@H](C)[C@@H]1O)[C@@H]3C | Active | – | – | – | Active | – | – | Active | – | Active | – | Active
